The source of these data is ChEMBL document CHEMBL1138061, “A thienopyridazinone-based melanin-concentrating hormone receptor 1 antagonist with potent in vivo anorectic properties” (J Med Chem, 2006).

Series [1] deals with T1, Melanin-concentrating hormone receptor 1 (Rattus norvegicus, UniProt P97639). In words: Binding affinity to chimeric rat/human MCH1R stably expressed in HEK293 cells. The format is cell-based. The procedure, abridged: (§1)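 Each value is the average of at least two replicate determinations.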
T1 sequence (P97639 whole entry, looked up): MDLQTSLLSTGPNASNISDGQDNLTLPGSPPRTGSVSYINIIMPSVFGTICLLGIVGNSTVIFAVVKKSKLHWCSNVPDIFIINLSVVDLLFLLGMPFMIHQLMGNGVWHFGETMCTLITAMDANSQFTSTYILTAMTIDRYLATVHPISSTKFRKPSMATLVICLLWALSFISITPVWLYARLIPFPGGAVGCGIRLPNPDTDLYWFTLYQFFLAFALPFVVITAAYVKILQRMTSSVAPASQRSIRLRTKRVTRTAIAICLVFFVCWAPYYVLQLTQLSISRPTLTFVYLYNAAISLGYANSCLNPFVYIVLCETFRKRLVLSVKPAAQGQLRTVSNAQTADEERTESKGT
The nature of series [2]: Intrinsic clearance in human liver microsomes. The format is ADME, Microsome. The procedure, abridged: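 Intrinsic human clearance was determined in human liver microsomes. Standard error is estimated below 10%, based on a reference compound run as a standard.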
The target of series [3] is T2, Muscarinic acetylcholine receptor M1 (Homo sapiens, UniProt P11229).
T2 sequence (P11229 whole entry): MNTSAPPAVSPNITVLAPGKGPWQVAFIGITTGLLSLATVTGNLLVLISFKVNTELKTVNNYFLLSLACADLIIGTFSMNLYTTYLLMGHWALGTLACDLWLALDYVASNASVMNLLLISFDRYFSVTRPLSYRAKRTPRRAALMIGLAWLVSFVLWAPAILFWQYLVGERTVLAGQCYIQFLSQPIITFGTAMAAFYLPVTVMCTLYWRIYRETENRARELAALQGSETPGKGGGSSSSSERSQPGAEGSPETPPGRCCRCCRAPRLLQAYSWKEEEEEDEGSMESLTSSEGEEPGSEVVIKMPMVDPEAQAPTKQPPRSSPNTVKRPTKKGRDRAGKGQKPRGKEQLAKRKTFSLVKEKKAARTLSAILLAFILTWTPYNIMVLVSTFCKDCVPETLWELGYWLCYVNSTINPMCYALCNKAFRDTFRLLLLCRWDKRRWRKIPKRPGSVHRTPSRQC
In words: Binding affinity to muscarinic M1R.

Series [4] is described as follows: AUC in Sprague-Dawley rat at 10 mg/kg, po. The series is classed as ADME, organism-based. The arrangement: dose 10 mg/kg, route oral. As to conditions: plasma. The procedure, abridged:
(§2)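 Rats dosed 10 mg kg-1 orally and 2.5 mg kg-1 iv. AUC and Cmax come from the oral dose. Brain levels were measured 1 h and 4 h after oral dosing and expressed as brain/plasma ratios at those times. Vd, clearance and t1/2 were derived from the same dosing.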

Series [5] can be described thus: Clearance in Sprague-Dawley rat at 10 mg/kg, po and 2.5 mg/kg, iv. The series is classed as ADME, organism-based. As to conditions: in vivo.
Series [6] in a line: Half life in Sprague-Dawley rat at 10 mg/kg, po and 2.5 mg/kg, iv. The format is ADME, organism-based. As to conditions: in vivo. The procedure, abridged: as §2
A short description of series [7]: Brain to plasma ratio in Sprague-Dawley rat at 10 mg/kg, po and 2.5 mg/kg, iv after 4 hours. The series is classed as ADME, organism-based. The procedure, abridged:
as §2

Series [8] in a line: Cmax in Sprague-Dawley rat plasma at 10 mg/kg, po. The format is ADME, organism-based. On the set-up: dose 10 mg/kg, route oral. Summed up:
as §2

Series [9] concerns the target T3, Voltage-gated inwardly rectifying potassium channel KCNH2 (Homo sapiens, UniProt Q12809). Description: Affinity for human ERG channel by patch clamp assay. The format is functional.
Series [10] is described as follows: Selectivity for MCH1R over muscarinic M3R.
A short description of series [11]: Volume of distribution in Sprague-Dawley rat at 10 mg/kg, po and 2.5 mg/kg, iv. The format is ADME, organism-based. The following applies: in vivo, read-out: Vdss. The procedure, abridged:
as §2

Series [12] is described as follows: Brain to plasma ratio in Sprague-Dawley rat at 10 mg/kg, po and 2.5 mg/kg, iv after 1 hour. The format is ADME, organism-based. Summed up:
as §2

The nature of series [13]: Plasma concentration in Sprague-Dawley rats at 1 mg/kg after 1 day. The series is classed as ADME, organism-based. The arrangement: dose 1 mg/kg. The following applies: rat.
Series [14] deals with Muscarinic acetylcholine receptor M3 (Homo sapiens, UniProt P20309). Description: Binding affinity to muscarinic M3R.
Muscarinic acetylcholine receptor M3, sequence (P20309 whole entry): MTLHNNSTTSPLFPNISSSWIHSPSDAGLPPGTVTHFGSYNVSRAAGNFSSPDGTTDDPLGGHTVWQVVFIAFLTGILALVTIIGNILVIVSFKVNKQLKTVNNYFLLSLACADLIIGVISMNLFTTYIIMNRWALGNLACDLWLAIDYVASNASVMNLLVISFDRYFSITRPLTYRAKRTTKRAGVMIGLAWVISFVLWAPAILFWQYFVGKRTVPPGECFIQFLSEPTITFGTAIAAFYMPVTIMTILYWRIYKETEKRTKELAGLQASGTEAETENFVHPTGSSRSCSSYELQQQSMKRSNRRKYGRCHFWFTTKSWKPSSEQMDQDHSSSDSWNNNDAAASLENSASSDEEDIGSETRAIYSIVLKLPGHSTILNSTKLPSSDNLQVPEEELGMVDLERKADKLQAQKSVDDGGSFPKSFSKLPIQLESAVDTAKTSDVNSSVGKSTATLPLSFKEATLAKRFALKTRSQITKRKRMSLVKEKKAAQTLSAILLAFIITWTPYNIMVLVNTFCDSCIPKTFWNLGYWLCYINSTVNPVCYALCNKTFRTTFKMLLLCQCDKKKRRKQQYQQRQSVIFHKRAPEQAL
A short description of series [15]: Plasma concentration in Sprague-Dawley rats at 1 mg/kg after 14 days. On the set-up: dose 1 mg/kg. The series is classed as ADME, organism-based. The following applies: rat.
In a further series the target is CYP3A4 (Homo sapiens, UniProt P08684). Description: Inhibition of cytochrome P450 3A4 at 5 uM. The series is classed as ADME. The following applies: read-out: Activity.
CYP3A4, sequence (P08684 whole entry): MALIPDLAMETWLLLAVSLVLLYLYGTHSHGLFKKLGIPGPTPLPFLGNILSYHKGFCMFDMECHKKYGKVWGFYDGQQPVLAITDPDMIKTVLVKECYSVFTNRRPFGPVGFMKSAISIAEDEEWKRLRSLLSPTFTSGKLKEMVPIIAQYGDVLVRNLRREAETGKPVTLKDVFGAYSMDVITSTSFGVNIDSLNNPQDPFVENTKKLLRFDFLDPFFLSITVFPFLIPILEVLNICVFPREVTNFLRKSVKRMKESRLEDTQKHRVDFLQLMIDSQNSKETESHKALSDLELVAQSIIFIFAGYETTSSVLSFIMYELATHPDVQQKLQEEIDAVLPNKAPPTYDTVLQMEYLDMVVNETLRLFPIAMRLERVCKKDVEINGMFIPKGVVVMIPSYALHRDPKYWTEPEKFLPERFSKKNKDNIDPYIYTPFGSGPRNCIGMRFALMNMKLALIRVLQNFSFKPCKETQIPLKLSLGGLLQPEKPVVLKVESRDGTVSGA
A short description of series [16]: Brain concentration in Sprague-Dawley rat at 10 mg/kg, po after 4 hours. As to conditions: read-out: Drug uptake. On the set-up: dose 10 mg/kg, route oral. The format is ADME, organism-based. The procedure, abridged: as §2
The target in the next series is CYP2D6 (Homo sapiens, UniProt P10635). In words: Inhibition of cytochrome P450 2D6 at 5 uM. The format is ADME. As to conditions: read-out: Activity.
CYP2D6, sequence (P10635 whole entry): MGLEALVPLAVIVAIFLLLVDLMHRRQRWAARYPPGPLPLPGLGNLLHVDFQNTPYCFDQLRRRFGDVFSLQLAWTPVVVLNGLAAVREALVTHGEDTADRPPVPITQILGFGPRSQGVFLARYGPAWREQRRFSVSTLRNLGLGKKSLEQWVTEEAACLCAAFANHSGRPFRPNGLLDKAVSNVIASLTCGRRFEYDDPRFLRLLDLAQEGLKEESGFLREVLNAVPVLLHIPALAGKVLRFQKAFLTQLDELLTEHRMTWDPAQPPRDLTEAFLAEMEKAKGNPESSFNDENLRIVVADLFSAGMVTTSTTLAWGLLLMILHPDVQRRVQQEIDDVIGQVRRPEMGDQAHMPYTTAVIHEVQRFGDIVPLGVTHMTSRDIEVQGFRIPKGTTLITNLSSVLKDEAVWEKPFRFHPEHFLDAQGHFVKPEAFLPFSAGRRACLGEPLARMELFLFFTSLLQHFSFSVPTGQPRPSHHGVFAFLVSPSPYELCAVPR
In series [17] the target is T1, Melanin-concentrating hormone receptor 1. Description: Activity at chimeric rat/human MCH1R by accumulation of GTPgammaS. The procedure, abridged: as §1
The nature of series [18]: Brain concentration in Sprague-Dawley rat at 10 mg/kg, po after 1 hour. The series is classed as ADME, organism-based. The arrangement: dose 10 mg/kg, route oral. As to conditions: read-out: Drug uptake. Summed up:
as §2

Series [19] is described as follows: Bioavailability in Sprague-Dawley rat at 10 mg/kg, po and 2.5 mg/kg, iv. The format is ADME, organism-based. The following applies: in vivo.
In series [20] the target is T3, Voltage-gated inwardly rectifying potassium channel KCNH2. In words: Displacement of [3H]dofetilide from human ERG channel. (In general: Loss of bound radioactivity is the signal in a displacement assay; it reports binding, not function.)
Series [21] addresses Melanin-concentrating hormone receptor 1 (Rattus norvegicus) (UniProt P97639). Description: Inhibition of chimeric rat/human MCH1R at 10 uM. The procedure, abridged:
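Single-concentration test at 10 µM, reported as percent inhibition of MCH1R; values averaged from at least two replicates.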

T3 sequence (Q12809 whole entry): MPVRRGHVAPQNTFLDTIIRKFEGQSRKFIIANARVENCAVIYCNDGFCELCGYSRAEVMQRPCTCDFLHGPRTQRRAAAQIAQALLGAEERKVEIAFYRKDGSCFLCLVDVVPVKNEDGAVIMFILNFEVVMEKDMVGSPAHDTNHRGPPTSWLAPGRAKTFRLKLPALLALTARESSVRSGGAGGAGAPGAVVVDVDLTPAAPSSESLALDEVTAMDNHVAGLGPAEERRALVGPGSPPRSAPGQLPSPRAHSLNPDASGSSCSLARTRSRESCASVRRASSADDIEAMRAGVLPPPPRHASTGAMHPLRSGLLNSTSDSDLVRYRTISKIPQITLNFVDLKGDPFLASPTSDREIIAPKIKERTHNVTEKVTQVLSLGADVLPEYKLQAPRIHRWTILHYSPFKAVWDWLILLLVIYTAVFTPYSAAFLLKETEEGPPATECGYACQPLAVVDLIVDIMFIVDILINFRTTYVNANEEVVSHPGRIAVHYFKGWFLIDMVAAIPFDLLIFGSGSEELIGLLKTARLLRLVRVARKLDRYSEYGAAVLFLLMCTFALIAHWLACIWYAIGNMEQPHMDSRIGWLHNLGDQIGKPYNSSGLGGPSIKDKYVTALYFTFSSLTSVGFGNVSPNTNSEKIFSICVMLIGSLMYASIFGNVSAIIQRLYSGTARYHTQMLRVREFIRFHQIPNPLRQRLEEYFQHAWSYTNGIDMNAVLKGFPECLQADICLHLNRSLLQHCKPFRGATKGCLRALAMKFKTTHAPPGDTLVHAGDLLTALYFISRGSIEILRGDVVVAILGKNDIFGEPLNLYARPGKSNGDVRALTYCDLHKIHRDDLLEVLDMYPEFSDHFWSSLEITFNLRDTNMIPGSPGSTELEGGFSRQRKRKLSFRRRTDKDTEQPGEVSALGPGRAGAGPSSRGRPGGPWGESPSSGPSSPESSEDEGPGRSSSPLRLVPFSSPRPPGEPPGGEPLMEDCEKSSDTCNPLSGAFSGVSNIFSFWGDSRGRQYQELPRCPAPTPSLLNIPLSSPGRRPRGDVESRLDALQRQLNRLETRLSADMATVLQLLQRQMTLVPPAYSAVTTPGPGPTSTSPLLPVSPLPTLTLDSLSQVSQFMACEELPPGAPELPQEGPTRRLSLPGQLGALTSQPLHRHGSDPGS
Melanin-concentrating hormone receptor 1 (Rattus norvegicus), sequence (P97639 whole entry): as the sequence (P97639 whole entry, looked up) above

The Ki is the equilibrium dissociation constant of an inhibitor or competing ligand from its target. The low end stands for tighter binding, the high end for weaker binding. As a reminder, the CLint scaled is a measure of how fast metabolising enzymes remove a compound, apart from limits set by blood flow. The low end stands for greater metabolic stability, the high end for faster metabolism. Consider `CN(C)[C@H]1CCN(c2ccc(-n3ncc4cc(-c5ccc(C(F)(F)F)cc5)n(C)c4c3=O)cn2)C1`, for which, in series [1], affinity was put at a Ki of 14 nM. The same compound came in with a CLint scaled in series [2] of 48 mL/min/kg.
For the compound `CN(C)[C@H]1CCN(c2ccc(-n3ncc4cc(-c5ccc(C(F)(F)F)cc5)sc4c3=O)cn2)C1`, the Ki in series [1] was 4.4 nM. The same compound showed a CLint scaled in [2] of 18 mL/min/kg.
Compound `CN[C@@H]1CCN(c2ccc(-n3ncc4cc(-c5ccc(F)cc5)sc4c3=O)cn2)C1` displayed a Ki in series [1] of 2.5 nM. This compound yielded a CLint scaled in series [2] of 8.2 mL/min/kg.
`CCN[C@H]1CCN(c2ccc(-n3ncc4cc(-c5ccc(Cl)cc5)ccc4c3=O)cn2)C1` gave a Ki in series [1] of 1.9 nM. In [2], this compound displayed a CLint scaled of 9.2 mL/min/kg.
In turn, `CN[C@@H]1CCN(c2ccc(-n3ncc4cc(-c5ccc(C(F)(F)F)cc5)ccc4c3=O)cn2)C1` displayed a Ki in series [1] of 10 nM. In series [2], the intrinsic metabolic clearance (CLint scaled) was found to be 6 mL/min/kg.
`CN(C)[C@H]1CCN(c2ccc(-n3ncc4cc(-c5ccc(Cl)cc5)ccc4c3=O)cn2)C1` registered an inhibitory constant (Ki) in series [1] of 1.1 nM. This compound also gave a CLint scaled in series [2] of 12 mL/min/kg.
What is called AUC is the area under the concentration-time curve, a measure of exposure. Lower therefore signals low exposure. Broadly, the half-life is how long it takes for the measured level to halve. The Kp is tissue or fluid exposure divided by exposure in the circulation. In general, Cmax refers to the maximum level reached in the sampled fluid or tissue. For orientation: IC50 means the concentration that gives 50% inhibition. A lower IC50 goes with greater potency in that assay. In general, bioavailability refers to the share of a dose that reaches the circulation, judged against a reference dose that is usually intravenous. On to `CN[C@@H]1CCN(c2ccc(-n3ncc4cc(-c5ccc(C(F)(F)F)cc5)sc4c3=O)cn2)C1`, for which the inhibitory constant (Ki) was 260 nM in [3], 3.3 nM in series [1] and 160 nM in series [14]. Further, in series [4], the AUC stood at 8400 ng·h/mL. The compound further displayed a clearance in series [5] of 4.3 mL/min/kg. The compound further gave a half-life in series [6] of 11 h. For the same compound, the concentration ratio (Kp) at 4 h in [7] came out at 3.1. This compound displayed a maximum concentration (Cmax) in [8] of 500 ng/mL. Besides, the half-maximal inhibitory concentration (IC50) in [9] worked out at 1800 nM; in series [17], 7.7 nM. Further, the Selectivity ratio in [10] is 50. The Vd in [11] turned out to be 4.1 L/kg. Moreover, in series [12], the Kp at 1 h turned out to be 1.4. Further, in series [13], the concentration at 24 h turned out to be 280 nM. Besides, the concentration at 336 h in series [15] was 790 nM. The inhibition at 5 µM on CYP3A4 and on CYP2D6 was < 10% each time. For the same compound, in [16], the concentration at 4 h was found to be 1200 ng/g. Also, the concentration at 1 h in series [18] is 190 ng/g. Moreover, the intrinsic metabolic clearance (CLint scaled) in [2] came out at 8.5 mL/min/kg. In series [19], the bioavailability came out at 24%.
As to `O=c1c2ccc(-c3ccc(Cl)cc3)cc2cnn1-c1ccc(N2CC[C@H](N3CCCC3)C2)nc1`, the Ki in [1] was determined as 1.6 nM. Further, in series [2], the CLint scaled was found to be 16 mL/min/kg.
Turning to `CN[C@H]1CCN(c2ccc(-n3ncc4cc(-c5ccc(C(F)(F)F)cc5)sc4c3=O)cn2)C1`, in [1], the inhibition constant Ki turned out to be 3.1 nM.
On to `CN[C@H]1CCN(c2ccc(-n3ncc4cc(-c5ccc(F)cc5)sc4c3=O)cn2)C1`, for which, in series [1], the Ki was 2 nM. The compound also showed a CLint scaled in series [2] of 12 mL/min/kg.
For the compound `CN(C)[C@@H]1CCN(c2ccc(-n3ncc4cc(-c5ccc(Cl)cc5)ccc4c3=O)cn2)C1`, in series [1], affinity was put at a Ki of 1.1 nM. Also, the intrinsic metabolic clearance (CLint scaled) in series [2] was 21 mL/min/kg.
With `CN[C@H]1CCN(c2ccc(-n3ncc4cc(-c5ccc(OC)cc5C)ccc4c3=O)cn2)C1`, the Ki in series [1] stood at 11 nM. The intrinsic metabolic clearance (CLint scaled) in series [2] worked out at 8.8 mL/min/kg.
For `CNC1CCN(c2ccc(NC(=O)c3ccc(-c4ccccc4)cc3)cn2)C1` (stereo not given), the inhibition constant (Ki) in series [20] is 200 nM. This counts as sub-micromolar.
Consider `CN[C@@H]1CCN(c2ccc(-n3ncc4cc(-c5ccc(Cl)cc5)ccc4c3=O)cn2)C1`, for which the affinity in series [1] corresponds to a Ki of 1.5 nM. Besides, the intrinsic clearance (CLint scaled) in [2] stood at 12 mL/min/kg.
`CN[C@@H]1CCN(c2ccc(-n3ncc4cc(-c5ccc(Cl)cc5)sc4c3=O)cn2)C1` showed a Ki in series [1] of 1.9 nM. Also, in series [2], the CLint scaled came out at 8.4 mL/min/kg.
In [21], `CN(C)[C@H]1CCN(c2ccc(-n3ncc4cc(-c5ccc(C(F)(F)F)cc5)[se]c4c3=O)cn2)C1` returned an inhibition of 28%. Besides, the CLint scaled in series [2] was 27 mL/min/kg.
In series [1], `CCc1ccc(-c2cc3cnn(-c4ccc(N5CC[C@@H](NC)C5)nc4)c(=O)c3s2)cc1` returned a Ki of 2.6 nM. The same compound returned a CLint scaled in series [2] of 155 mL/min/kg.
As for `CN[C@H]1CCN(c2ccc(-n3ncc4cc(-c5ccc(Cl)cc5)ccc4c3=O)cn2)C1`, the Ki in series [1] worked out at 1.2 nM. The compound also came in with an AUC in series [4] of 2200 ng·h/mL. This compound gave a clearance in series [5] of 17 mL/min/kg. The compound also had a half-life in [6] of 9.4 h. In addition, in series [7], the Kp at 4 h stood at 23. In series [8], this compound came in with a peak concentration (Cmax) of 140 ng/mL. Further, the Vd in [11] worked out at 14 L/kg. Moreover, the concentration ratio (Kp) at 1 h in [12] was 7.8. Moreover, in series [16], the concentration at 4 h was 1700 ng/g. This compound showed an IC50 in series [17] of 8.5 nM. Also, the concentration at 1 h in [18] was determined as 94 ng/g. In series [2], the CLint scaled was 8.9 mL/min/kg. Besides, the bioavailability in [19] turned out to be 22%.
For the compound `CN(C)[C@H]1CCN(c2ccc(-n3ncc4cc(-c5ccc(C(F)(F)F)cc5)oc4c3=O)cn2)C1`, the affinity in series [1], expressed as Ki, was 21 nM. In [2], this compound came in with an intrinsic metabolic clearance (CLint scaled) of 28 mL/min/kg.
On to `CN[C@H]1CCN(c2ccc(-n3ncc4cc(-c5ccc(C(F)(F)F)cc5)ccc4c3=O)cn2)C1`, for which the inhibitory constant (Ki) in series [1] stood at 8.4 nM. Moreover, the intrinsic metabolic clearance (CLint scaled) in series [2] turned out to be 26 mL/min/kg.
Compound `CN[C@@H]1CCN(c2ccc(-n3ncc4cc(-c5ccc(OC)cc5)sc4c3=O)cn2)C1` showed a Ki in series [1] of 1.3 nM. This compound registered an intrinsic clearance (CLint scaled) in [2] of 720 mL/min/kg.
